Measured values from ChEMBL document CHEMBL3526043, “Application of quantitative NMR in pharmacological evaluation of biologically generated metabolites: implications in drug discovery” (Drug Metab Dispos, 2011).

Legend:
[1] = target: Phosphatidylinositol 4,5-bisphosphate 3-kinase catalytic subunit gamma isoform (Homo sapiens) (UniProt P48736); test: Binding affinity to PI3K-gamma (unknown origin) by fluorescence polarization assay
Liver microsome [2] = test: Drug metabolism in Sprague-Dawley rat liver microsomes assessed as hydroxylated product formation after 60 mins by LC-MS analysis; type: ADME; settings: 1 h
How it was run: (§1)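 Single enantiomers incubated with male rat, cynomolgus monkey or human liver microsomes (1 mg/mL) plus cytosol (2 mg/mL). Cofactors: NADPH 5 mM, MgCl2 8 mM, GSH 2 mM and UDPGA 2 mM, in 0.1 M phosphate, pH 7.4, at 37 °C for 60 min. Precipitated with 2% formic acid in acetonitrile, dried, reconstituted, and analysed by LC/MS (C18, 10–40% acetonitrile/5 mM ammonium acetate).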

[3] = Elimination half life in Sprague-Dawley rat at 2 mg/kg, iv administered as bolus dose; type: ADME, organism-based; set-up: dose 2 mg/kg, route intravenous; settings: in vivo, read-out: beta t1/2 (converted)
How it was run: (§2)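 Male Sprague-Dawley rats (n=3 per group), jugular/femoral cannulated, fed. Single IV bolus of 2 mg/kg in 5% dextrose/0.5% lactic acid, pH 3.5, at 1 mL/kg. Jugular blood sampled 0–1440 min into EDTA. Plasma measured by LC/MS/MS (LOQ 1 ng/mL, BLQ set to zero). Non-compartmental analysis with linear trapezoidal AUC; CL = Dose/AUC0-∞, Vdss = MRT·CL, t1/2 = 0.693/λ.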

[4] = Volume of distribution at steady state in Sprague-Dawley rat at 2 mg/kg, iv administered as bolus dose; type: ADME, organism-based; set-up: dose 2 mg/kg, route intravenous; settings: in vivo, read-out: Vdss; how it was run: as §2
[5] = Retention time of the compound by HPLC analysis; type: physicochemical
Liver microsome [6] = test: Drug level in human liver microsomes treated with 1-(4-(4-(3-oxa-8-azabicyclo[3.2.1]octan-8-yl)-6-morpholino-1,3,5-triazin-2-yl)phenyl)-3-(pyridin-4-yl)urea at 0.02 mM after 60 mins by 1H-13C-HSQC spectra analysis; type: ADME; settings: 20 µM
How it was run: (§3)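 Human liver microsomes at 1 mg/mL protein with substrate at 0.02 mM, 5 mM NADPH and 8 mM MgCl2 in 0.1 M potassium phosphate, pH 7.4. Incubated at 37 °C for 60 min. Stopped with 2% formic acid in acetonitrile and centrifuged. Metabolite isolated by semi-preparative C18 HPLC, then characterised by LC/MS (C18, acetonitrile/5 mM ammonium acetate gradient) and NMR.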

[7] = AUC (0 to infinity) in Sprague-Dawley rat at 2 mg/kg, iv administered as bolus dose; type: ADME, organism-based; set-up: time infinity, dose 2 mg/kg, route intravenous; settings: plasma; how it was run: as §2
[8] = Systemic clearance in Sprague-Dawley rat at 2 mg/kg, iv administered as bolus dose; type: ADME, organism-based; set-up: dose 2 mg/kg, route intravenous; settings: in vivo; how it was run: as §2
Rattus norvegicus = test: Drug level in Sprague-Dawley rat at 2 mg/kg, iv; settings: in vivo
[9] = target: Phosphatidylinositol 4,5-bisphosphate 3-kinase catalytic subunit alpha isoform (Homo sapiens) (UniProt P42336); test: Binding affinity to PI3K-alpha (unknown origin) by fluorescence polarization assay
Sequence of Phosphatidylinositol 4,5-bisphosphate 3-kinase catalytic subunit alpha isoform (Homo sapiens) (P42336 whole entry, canonical isoform): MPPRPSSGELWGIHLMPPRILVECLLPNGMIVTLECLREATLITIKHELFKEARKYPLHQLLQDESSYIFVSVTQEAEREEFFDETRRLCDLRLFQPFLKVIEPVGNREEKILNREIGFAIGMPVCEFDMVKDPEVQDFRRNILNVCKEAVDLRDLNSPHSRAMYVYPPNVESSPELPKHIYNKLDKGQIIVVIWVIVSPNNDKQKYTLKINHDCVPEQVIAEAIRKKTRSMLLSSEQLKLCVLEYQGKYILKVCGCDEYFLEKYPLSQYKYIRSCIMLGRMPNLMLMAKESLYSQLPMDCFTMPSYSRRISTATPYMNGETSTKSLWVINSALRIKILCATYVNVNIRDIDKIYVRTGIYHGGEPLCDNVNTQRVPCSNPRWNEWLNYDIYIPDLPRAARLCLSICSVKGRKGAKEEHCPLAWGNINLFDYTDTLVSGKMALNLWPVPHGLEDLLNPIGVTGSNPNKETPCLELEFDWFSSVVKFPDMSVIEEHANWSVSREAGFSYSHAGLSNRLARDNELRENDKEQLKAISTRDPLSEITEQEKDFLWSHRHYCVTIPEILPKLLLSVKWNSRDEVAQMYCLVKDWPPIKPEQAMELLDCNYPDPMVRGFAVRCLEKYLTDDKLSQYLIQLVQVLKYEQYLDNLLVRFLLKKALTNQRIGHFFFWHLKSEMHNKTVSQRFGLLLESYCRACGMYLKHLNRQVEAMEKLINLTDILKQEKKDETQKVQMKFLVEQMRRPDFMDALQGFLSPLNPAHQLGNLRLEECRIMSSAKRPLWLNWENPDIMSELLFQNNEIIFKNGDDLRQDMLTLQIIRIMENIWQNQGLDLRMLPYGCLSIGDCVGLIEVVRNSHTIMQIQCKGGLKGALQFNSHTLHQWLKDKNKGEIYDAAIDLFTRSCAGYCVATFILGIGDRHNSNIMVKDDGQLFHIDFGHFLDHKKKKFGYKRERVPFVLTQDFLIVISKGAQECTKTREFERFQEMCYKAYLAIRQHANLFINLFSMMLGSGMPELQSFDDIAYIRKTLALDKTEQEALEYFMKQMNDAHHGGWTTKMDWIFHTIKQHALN

Liver microsome [10] = test: Drug metabolism in human liver microsomes assessed as hydroxylated product formation after 60 mins by LC-MS analysis; type: ADME; settings: 1 h; how it was run: as §1
[11] = Drug metabolism in cynomolgus monkey liver microsomes assessed as hydroxylated product formation after 60 mins by LC-MS analysis; type: ADME, Macaca fascicularis; settings: 1 h; how it was run: as §1
Liver microsome [12] = test: Drug level in human liver microsomes treated with 1-(4-(4-(3-oxa-8-azabicyclo[3.2.1]octan-8-yl)-6-morpholino-1,3,5-triazin-2-yl)phenyl)-3-(pyridin-4-yl)urea by NMR analysis; type: ADME
How it was run: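 Metabolite isolated from the human liver microsome incubation and quantified by 1H NMR. A calibration curve was built from parent-compound spectra at 5 concentrations, using the averaged integration of aromatic protons (δ 8.37, 8.30, 7.55, 7.44). Metabolite concentration was read from that curve; spectra were referenced to residual solvent.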

[13] = Drug level in cynomolgus monkey liver microsomes treated with 1-(4-(4-(3-oxa-8-azabicyclo[3.2.1]octan-8-yl)-6-morpholino-1,3,5-triazin-2-yl)phenyl)-3-(pyridin-4-yl)urea at 0.02 mM after 60 mins by LC-MS analysis; type: ADME, Macaca fascicularis; settings: 1 h, 20 µM
Liver microsome [14] = test: Drug level in human liver microsomes treated with 1-(4-(4-(3-oxa-8-azabicyclo[3.2.1]octan-8-yl)-6-morpholino-1,3,5-triazin-2-yl)phenyl)-3-(pyridin-4-yl)urea at 0.02 mM after 60 mins by LC-MS analysis; type: ADME; settings: 1 h, 20 µM; how it was run: as §3
[15] = target: Serine/threonine-protein kinase mTOR (Homo sapiens) (UniProt P42345); test: Binding affinity to mTOR (unknown origin) by DELFIA
Liver microsome [16] = test: Drug metabolism in human liver microsomes assessed as (rac)-1-(4-(4-(6-hydroxy-3-oxa-8-azabicyclo[3.2.1]octan-8-yl)-6-morpholino-1,3,5-triazin-2-yl)phenyl)-3-(pyridin-4-yl)urea formation at 0.02 mM after 60 mins by LC-MS analysis; type: ADME; settings: 1 h, 20 µM
How it was run: (§4)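 Parent at 0.02 mM was incubated with human liver microsomes (1 mg/mL protein) in 0.1 M potassium phosphate pH 7.4 with 5 mM NADPH and 8 mM MgCl₂, at 37 °C for 60 min. Reactions were quenched with 2% formic acid in acetonitrile and the metabolite isolated by semi-preparative C18 HPLC. Identity was checked by LC/MS on C18 with an acetonitrile/5 mM ammonium acetate gradient.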

Liver microsome [17] = test: Drug metabolism in human liver microsomes assessed as (1R,5R,6R)-1-(4-(4-(6-hydroxy-3-oxa-8-azabicyclo[3.2.1]octan-8-yl)-6-morpholino-1,3,5-triazin-2-yl)phenyl)-3-(pyridin-4-yl)urea formation at 0.02 mM after 60 mins by 1H-13C-HSQC spectra analysis; settings: 20 µM
[18] = Drug metabolism in cynomolgus monkey liver microsomes assessed as (rac)-1-(4-(4-(6-hydroxy-3-oxa-8-azabicyclo[3.2.1]octan-8-yl)-6-morpholino-1,3,5-triazin-2-yl)phenyl)-3-(pyridin-4-yl)urea formation at 0.02 mM after 60 mins by LC-MS analysis; type: ADME, Macaca fascicularis; settings: 1 h, 20 µM
Liver microsome [19] = test: Drug metabolism in human liver microsomes assessed as (1R,5R,6R)-1-(4-(4-(6-hydroxy-3-oxa-8-azabicyclo[3.2.1]octan-8-yl)-6-morpholino-1,3,5-triazin-2-yl)phenyl)-3-(pyridin-4-yl)urea formation at 0.02 mM after 60 mins by 1H-13C-HSQC spectra analysis; type: ADME; settings: 20 µM; how it was run: as §4

Sequence of Phosphatidylinositol 4,5-bisphosphate 3-kinase catalytic subunit gamma isoform (Homo sapiens) (P48736 whole entry, looked up, canonical isoform): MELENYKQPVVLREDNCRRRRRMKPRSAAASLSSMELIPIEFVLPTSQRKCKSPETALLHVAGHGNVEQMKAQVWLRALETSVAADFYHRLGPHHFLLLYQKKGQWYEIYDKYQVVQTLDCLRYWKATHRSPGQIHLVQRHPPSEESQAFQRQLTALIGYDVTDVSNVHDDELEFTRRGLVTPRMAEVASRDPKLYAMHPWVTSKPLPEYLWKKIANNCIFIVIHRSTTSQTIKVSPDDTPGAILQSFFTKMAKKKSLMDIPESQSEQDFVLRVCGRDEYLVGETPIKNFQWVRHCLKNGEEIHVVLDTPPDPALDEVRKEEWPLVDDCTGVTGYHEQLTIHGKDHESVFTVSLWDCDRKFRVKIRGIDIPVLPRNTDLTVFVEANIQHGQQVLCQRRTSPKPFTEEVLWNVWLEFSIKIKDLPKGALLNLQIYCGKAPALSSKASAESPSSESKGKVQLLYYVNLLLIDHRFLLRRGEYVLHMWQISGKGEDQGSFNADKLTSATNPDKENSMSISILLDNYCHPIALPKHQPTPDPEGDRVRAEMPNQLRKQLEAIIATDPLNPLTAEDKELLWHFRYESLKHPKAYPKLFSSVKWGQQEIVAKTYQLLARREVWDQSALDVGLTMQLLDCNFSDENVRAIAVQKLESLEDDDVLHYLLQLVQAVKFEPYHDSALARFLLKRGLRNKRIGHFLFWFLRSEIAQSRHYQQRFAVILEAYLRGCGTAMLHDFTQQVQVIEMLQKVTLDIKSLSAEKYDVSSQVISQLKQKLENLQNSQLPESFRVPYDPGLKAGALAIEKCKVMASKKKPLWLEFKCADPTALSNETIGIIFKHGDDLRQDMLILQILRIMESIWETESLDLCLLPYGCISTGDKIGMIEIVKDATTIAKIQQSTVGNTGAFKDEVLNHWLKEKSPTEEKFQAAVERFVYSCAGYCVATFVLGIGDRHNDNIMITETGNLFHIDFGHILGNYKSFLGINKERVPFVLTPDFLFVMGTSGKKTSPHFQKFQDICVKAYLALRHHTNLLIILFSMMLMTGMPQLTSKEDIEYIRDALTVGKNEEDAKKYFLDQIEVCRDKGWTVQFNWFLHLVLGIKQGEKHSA

Structure (SMILES)	Activity [1]	Stability (Liver microsome [2])	half-life [3]	Vd [4]	Retention_time [5]	Drug metabolism (Liver microsome [6])	AUC(0-inf) [7]	clearance [8]	Drug uptake (Rattus norvegicus)	Activity [9]	Drug metabolism (Liver microsome [10])	Drug metabolism [11]	Drug uptake (Liver microsome [12])	Drug metabolism [13]	Drug metabolism (Liver microsome [14])	Activity [15]	Drug metabolism (Liver microsome [16])	Drug metabolism (Liver microsome [17])	Drug metabolism [18]	Drug metabolism (Liver microsome [19])
O=C(Nc1ccncc1)Nc1ccc(-c2nc(N3CCOCC3)nc(N3[C@@H]4COC[C@H]3[C@@H](O)C4)n2)cc1	93 nM	Stable	12 min	0.9 L/kg	13.4 min	metabolite_detected	283 ng·h/mL	123 mL/min/kg	metabolite_not_detected	9 nM	metabolite_detected	metabolite_detected	–	–	–	–	–	–	–	–
O=C(Nc1ccncc1)Nc1ccc(-c2nc(N3CCOCC3)nc(N3[C@H]4COC[C@@H]3[C@H](O)C4)n2)cc1	50 nM	Stable	42 min	1.5 L/kg	10.2 min	metabolite_detected	315 ng·h/mL	107 mL/min/kg	metabolite_not_detected	4 nM	metabolite_not_detected	metabolite_not_detected	–	–	–	–	–	–	–	–
O=C(Nc1ccncc1)Nc1ccc(-c2nc(N3CCOCC3)nc(N3C4COCC3C(O)C4)n2)cc1 (racemic)	33 nM	–	–	–	–	–	–	–	–	4 nM	–	–	1.72 mM	metabolite_detected	metabolite_detected	0.8 nM	–	–	–	–
O=C(Nc1ccncc1)Nc1ccc(-c2nc(N3CCOCC3)nc(N3C4CCC3COC4)n2)cc1 [PKI-179]	51 nM	–	54 min	2.4 L/kg	–	–	867 ng·h/mL	38.3 mL/min/kg	metabolite_not_detected	8 nM	–	–	–	–	–	0.5 nM	metabolite_detected	metabolite_detected	metabolite_detected	metabolite_detected
